Experimental data reported in ChEMBL document CHEMBL4706642, “Discovery of a Potent Dual Inhibitor of Acetylcholinesterase and Butyrylcholinesterase with Antioxidant Activity that Alleviates Alzheimer-like Pathology in Old APP/PS1 Mice” (J Med Chem, 2021).
pIC50: −log10 of the molar value. Calls of active or inactive are those of the source.

Tests used:
Acetylcholinesterase = Acetylcholinesterase (Homo sapiens, UniProt P22303); assay: Inhibition of recombinant human AChE using acetylthiocholineiodide as substrate preincubated for 20 mins followed by substrate addition by Ellman's method
Sequence of Acetylcholinesterase (P22303 whole entry): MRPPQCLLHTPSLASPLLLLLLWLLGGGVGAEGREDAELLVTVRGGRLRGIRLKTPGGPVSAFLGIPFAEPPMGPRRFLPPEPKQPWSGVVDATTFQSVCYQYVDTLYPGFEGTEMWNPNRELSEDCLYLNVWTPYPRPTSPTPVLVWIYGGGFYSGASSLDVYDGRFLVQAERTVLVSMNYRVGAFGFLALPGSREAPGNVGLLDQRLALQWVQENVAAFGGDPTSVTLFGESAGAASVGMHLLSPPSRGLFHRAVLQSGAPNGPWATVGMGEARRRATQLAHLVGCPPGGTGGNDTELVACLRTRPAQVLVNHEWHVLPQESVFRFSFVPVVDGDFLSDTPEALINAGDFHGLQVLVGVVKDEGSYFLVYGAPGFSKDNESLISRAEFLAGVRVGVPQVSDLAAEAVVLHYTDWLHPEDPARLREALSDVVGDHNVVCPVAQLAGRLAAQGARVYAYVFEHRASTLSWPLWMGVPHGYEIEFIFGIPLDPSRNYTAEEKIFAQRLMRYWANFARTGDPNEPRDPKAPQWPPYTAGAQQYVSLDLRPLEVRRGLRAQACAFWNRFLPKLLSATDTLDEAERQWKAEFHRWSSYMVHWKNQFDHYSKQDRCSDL
Outline: (§1)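 Enzyme was 0.02 U/mL human recombinant AChE or human serum BChE. Non-enzymatic hydrolysis was corrected. IC50 came from a % inhibition vs log[I] regression. Selectivity = IC50 hBChE/IC50 hAChE. Mean ± SEM of ≥2 experiments, each in duplicate/triplicate.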

[1] = target: Beta-secretase 1 (Homo sapiens) (UniProt P56817); assay: Inhibition of recombinant human BACE-1 at 1 uM using methoxycoumarin-Ser-Glu-Val-Asn-Leu-Asp-Ala-Glu-Phe-Lys-dinitrophenyl as substrate preincubated for 1 hr followed by substrate addition and measured after 15 mins by fluorescence based assay relative to control; details: time 75.0 min
Sequence of Beta-secretase 1 (Homo sapiens) (P56817 whole entry): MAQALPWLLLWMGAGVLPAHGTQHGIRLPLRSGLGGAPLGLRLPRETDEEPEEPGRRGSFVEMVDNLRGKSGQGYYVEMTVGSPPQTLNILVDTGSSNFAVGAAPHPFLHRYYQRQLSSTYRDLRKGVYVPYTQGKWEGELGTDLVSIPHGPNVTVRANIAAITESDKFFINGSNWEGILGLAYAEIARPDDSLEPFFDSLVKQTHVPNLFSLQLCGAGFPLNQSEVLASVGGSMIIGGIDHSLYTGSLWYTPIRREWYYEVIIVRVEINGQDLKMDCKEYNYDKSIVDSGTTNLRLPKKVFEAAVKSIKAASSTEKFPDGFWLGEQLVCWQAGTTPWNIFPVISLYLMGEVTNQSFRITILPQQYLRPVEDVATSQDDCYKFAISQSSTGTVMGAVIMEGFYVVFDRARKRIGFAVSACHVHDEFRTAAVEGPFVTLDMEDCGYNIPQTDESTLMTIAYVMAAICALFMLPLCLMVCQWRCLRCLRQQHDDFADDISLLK

[2] = Permeability of the compound in PBS/EtOH buffer (70:30) by PAMPA-BBB assay; type: ADME; details: read-out: permeability
Outline: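 PAMPA-BBB permeability, reported as Pe in 10⁻⁶ cm s⁻¹, with CNS+ defined as Pe > 5.1. Mean ± SD of three experiments, each in triplicate.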

[3] = Antioxidant activity assessed as DPPH radical scavenging activity incubated for 30 mins under dark condition by UV-Vis spectrophotometric analysis; type: functional
Cholinesterase [4] = target: T1, Cholinesterase (Homo sapiens, UniProt P06276); assay: Inhibition of human serum BChE using butyrylthiocholineiodide as substrate preincubated for 20 mins followed by substrate addition by Ellman's method; type: cell-free; outline: as §1
T1 sequence (P06276 whole entry): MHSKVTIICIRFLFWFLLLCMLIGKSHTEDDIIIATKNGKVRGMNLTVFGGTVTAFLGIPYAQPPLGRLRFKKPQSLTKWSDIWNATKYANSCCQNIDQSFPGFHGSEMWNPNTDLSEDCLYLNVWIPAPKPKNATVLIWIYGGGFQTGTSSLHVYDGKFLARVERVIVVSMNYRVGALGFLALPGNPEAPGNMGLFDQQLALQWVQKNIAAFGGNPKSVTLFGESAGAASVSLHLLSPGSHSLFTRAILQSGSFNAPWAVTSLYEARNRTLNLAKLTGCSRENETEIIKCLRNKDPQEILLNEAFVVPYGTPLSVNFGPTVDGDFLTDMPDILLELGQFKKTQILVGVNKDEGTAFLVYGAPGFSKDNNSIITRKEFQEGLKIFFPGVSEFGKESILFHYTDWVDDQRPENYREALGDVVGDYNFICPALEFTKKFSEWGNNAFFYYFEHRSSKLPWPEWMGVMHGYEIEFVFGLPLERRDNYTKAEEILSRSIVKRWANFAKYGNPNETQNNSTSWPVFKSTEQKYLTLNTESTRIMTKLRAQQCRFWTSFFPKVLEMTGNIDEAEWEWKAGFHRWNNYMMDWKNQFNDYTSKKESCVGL

[5] = Selectivity index, ratio of IC50 for human serum BChE using butyrylthiocholineiodide as substrate to IC50 for recombinant human AChE using acetylthiocholine iodide as substrate
Outline: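 Ellman spectrophotometric assay in 0.1 M phosphate buffer, pH 8.0, with 340 μM DTNB. Enzyme was 0.02 U/mL human recombinant AChE or human serum BChE. […] Then 550 μM ATCh or BTCh was added, and A412 was followed for 210 s. Non-enzymatic hydrolysis was corrected. IC50 came from a % inhibition vs log[I] regression. Selectivity = IC50 hBChE/IC50 hAChE. Mean ± SEM of ≥2 experiments, each in duplicate/triplicate.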

Cholinesterase [6] = target: T1, Cholinesterase; assay: Inhibition of human serum BChE at 100 uM using butyrylthiocholineiodide as substrate preincubated for 20 mins followed by substrate addition by Ellman's method relative to control; type: cell-free
[7] = target: Acetylcholinesterase (Electrophorus electricus) (UniProt O42275); assay: Displacement of propidium iodide from PAS-region of electric eel AChE assessed as decrease in fluorescence intensity at 4 to 92 uM by spectrofluorimetric analysis relative to control; parameters: scale not given: the % may be the effect or the level left; details: dose 4-92 µM
Sequence of Acetylcholinesterase (Electrophorus electricus) (O42275 24-633 limits assumed): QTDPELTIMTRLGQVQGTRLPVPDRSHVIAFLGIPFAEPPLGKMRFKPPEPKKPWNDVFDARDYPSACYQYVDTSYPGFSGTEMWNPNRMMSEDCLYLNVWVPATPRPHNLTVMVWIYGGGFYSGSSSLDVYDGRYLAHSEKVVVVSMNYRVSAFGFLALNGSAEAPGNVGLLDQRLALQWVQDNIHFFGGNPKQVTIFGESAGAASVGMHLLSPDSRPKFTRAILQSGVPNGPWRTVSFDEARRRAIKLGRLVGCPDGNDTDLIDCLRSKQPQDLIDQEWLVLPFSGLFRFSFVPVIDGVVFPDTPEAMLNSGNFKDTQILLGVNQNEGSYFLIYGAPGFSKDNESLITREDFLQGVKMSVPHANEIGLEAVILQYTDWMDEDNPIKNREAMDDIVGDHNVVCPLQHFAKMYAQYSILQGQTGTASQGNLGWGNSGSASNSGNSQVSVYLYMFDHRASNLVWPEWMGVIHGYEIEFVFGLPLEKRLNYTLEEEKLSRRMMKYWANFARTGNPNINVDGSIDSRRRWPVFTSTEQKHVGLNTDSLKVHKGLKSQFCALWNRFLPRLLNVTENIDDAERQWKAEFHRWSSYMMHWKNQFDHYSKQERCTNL
Outline: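 Back-titration fluorescence assay using electric eel AChE (type VI-S). Inhibitor was added in successive aliquots from a MeOH stock. Emission was read at 602 nm with excitation at 535 nm, after subtracting blanks. […] Three independent experiments.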

[8] = Drug concentration in wild type C57BL6 mouse plasma at 2 mg/kg, ip thrice a week for 2 weeks observed after 4 hrs post last dose by HPLC/MS/MS analysis; details: in vivo
[9] = Drug concentration in wild type C57BL6 mouse brain at 2 mg/kg, ip thrice a week for 2 weeks observed after 4 hrs post last dose by HPLC/MS/MS analysis; details: in vivo
[10] = target: Beta-secretase 1 (Homo sapiens) (UniProt P56817); assay: Inhibition of recombinant human BACE-1 at 5 uM using methoxycoumarin-Ser-Glu-Val-Asn-Leu-Asp-Ala-Glu-Phe-Lys-dinitrophenyl as substrate preincubated for 1 hr followed by substrate addition and measured after 15 mins by fluorescence based assay relative to control; details: time 75.0 min

Compound | pIC50 (Acetylcholinesterase) | inhibition [1] | Papp [2] [×10⁻⁶ cm/s] | pIC50 [3] | pIC50 (Cholinesterase [4]) | Ratio IC50 [5] | inhibition (Cholinesterase [6]) [%] | Activity [7] [%] | concentration at 336 h [8] [ng/mL] | concentration at 336 h [9] [ng/g] | inhibition [10] [%]
COc1cc(CNC(=O)CCCCCCCNc2c3c(nc4cc(Cl)ccc24)CC2C=C(C)CC3C2)ccc1O (stereo unspecified) | 8.71 | 3.6% | 20.1 | 4.15 | 7.29 | 26.7 | – | – | – | – | –
COc1cc(CNC(=O)CCCC/C=C/C(C)C)ccc1O [CAPSAICIN] | < 3.70 | inactive | 10.3 | 4.30 | – | – | 20 | 11 | – | – | –
COc1cc(CNC(=O)CCCCCNc2c3c(nc4cc(Cl)ccc24)CC2C=C(C)CC3C2)ccc1O (stereo unspecified) | 8.36 | 34.3% | 14.9 | 4.20 | 7.15 | 16.1 | – | – | – | – | –
COc1cc2c(cc1OC)C(=O)C(CC1CCN(Cc3ccccc3)CC1)C2 (stereo unspecified) [DONEPEZIL] | – | – | – | – | – | – | – | – | 6460 | 6130 | –
COc1cc(CNC(=O)CCCC/C=C/CNc2c3c(nc4cc(Cl)ccc24)CC2C=C(C)CC3C2)ccc1O (stereo unspecified) | 8.36 | inactive | 16.8 | 4.50 | 7.11 | 17.7 | – | – | – | – | –
COc1cc(CNC(=O)CCCCCCCCNc2c3c(nc4cc(Cl)ccc24)CC2C=C(C)CC3C2)ccc1O (stereo unspecified) | 8.53 | 23.7% | 21.8 | 4.19 | 7.44 | 12.3 | – | – | – | – | –
COc1cc(CNC(=O)c2ccc(CNc3c4c(nc5cc(Cl)ccc35)CC3C=C(C)CC4C3)cc2)ccc1O (stereo unspecified) | 7.60 | inactive | 14.3 | 4.15 | 6.54 | 11.6 | – | – | – | – | –
COc1cc(CNC(=O)CCCC/C=C/CCCNc2c3c(nc4cc(Cl)ccc24)CC2C=C(C)CC3C2)ccc1O (stereo unspecified) | 8.25 | 21.6% | 22.3 | 4.26 | 7.27 | 9.4 | – | – | – | – | –
COc1cc(CNC(=O)CCCCNc2c3c(nc4cc(Cl)ccc24)CC2C=C(C)CC3C2)ccc1O (stereo unspecified) | 8.26 | 55.6% | 11.5 | 4.16 | 7.28 | 9.5 | – | – | – | – | –
CC1=CC2Cc3nc4cc(Cl)ccc4c(N)c3C(C1)C2 (stereo unspecified) | – | – | – | – | – | – | – | – | – | – | 14
